Results on 18 compounds are retold here after ChEMBL document CHEMBL1811785, “Investigations on the 4-quinolone-3-carboxylic acid motif. 4. Identification of new potent and selective ligands for the cannabinoid type 2 receptor with diverse substitution patterns and antihyperalgesic effects in mice” (J Med Chem, 2011).

One may read the Ki as the equilibrium dissociation constant of an inhibitor or competing ligand from its target.

Activity calls are given as the source filed them. The calls are words filed in the database; no cut-off is given here.

In series [1] the target is Cannabinoid receptor 1 (Homo sapiens, UniProt P21554). In words: biochemical. The class given is cell-based, HEK293.
The target of series [2] is Cannabinoid receptor 2 (Homo sapiens, UniProt P34972). In words: Displacement of [3H]CP-55940 from human recombinant CB2 receptor expressed in HEK cells. The format is cell-based, HEK293. For orientation: Loss of bound radioactivity is the signal in a displacement assay; it reports binding, not function.
Series [3] is filed under the species Homo sapiens. Briefly: Selectivity index, ratio of Ki for human recombinant CB1 receptor to Ki for human recombinant CB2 receptor.
Series [4] in a line: Cytotoxicity against human HepG2 cells assessed as cell viability at 1 uM after 72 hrs by MTT assay. The format is cell-based. The settings on record: read-out: Activity. An outline of the steps: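 HepG2 cells in DMEM with 10% FBS at 37 °C and 5% CO2 were seeded at 1 × 10⁵ per well and left to attach for 24 h. Compound was added at 1 μM final, diluted from a 1 mM DMSO stock, for 72 h. MTT was then added for 4 h at 37 °C, formazan was dissolved in DMSO and read at 540 nm. Viability = A(test)/A(medium-only control) × 100.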
Background: Tetrazolium assays rely on reduction of a dye to a coloured formazan, in cell work by metabolically active cells.

Series [5] relates to Mus musculus. In words: Antinociceptive activity in mouse assessed as reduction of formalin-induced nocifensive response at 3 mg/kg, ip administered 15 mins before formalin challenge measured second phase of 20 to 60 mins. The format is functional, organism-based. More on the design: dose 3 mg/kg. In outline:
(§1)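 Mice received compound ip at 1, 3 or 6 mg/kg (or vehicle) 15 min before formalin (1.25% in saline, 30 μL) was injected into the dorsal hindpaw. An observer blind to treatment timed lifting, favoring, licking, shaking and flinching of the injected paw over 0–10 min (early phase) and 20–60 min (late phase). n = 8–10 per group, one treatment per animal. Means ± SEM, ANOVA with Dunnett's test.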

Series [6] relates to Mus musculus. Briefly: Antinociceptive activity in mouse assessed as reduction of formalin-induced nocifensive response at 3 mg/kg, ip administered 15 mins before formalin challenge measured first phase of 0 to 10 mins. The format is functional, organism-based. Also noted: dose 3 mg/kg. An outline of the steps: as §1
Series [7] addresses T1, Fatty-acid amide hydrolase 1 (Rattus norvegicus) (UniProt P97612).
T1 sequence (whole entry): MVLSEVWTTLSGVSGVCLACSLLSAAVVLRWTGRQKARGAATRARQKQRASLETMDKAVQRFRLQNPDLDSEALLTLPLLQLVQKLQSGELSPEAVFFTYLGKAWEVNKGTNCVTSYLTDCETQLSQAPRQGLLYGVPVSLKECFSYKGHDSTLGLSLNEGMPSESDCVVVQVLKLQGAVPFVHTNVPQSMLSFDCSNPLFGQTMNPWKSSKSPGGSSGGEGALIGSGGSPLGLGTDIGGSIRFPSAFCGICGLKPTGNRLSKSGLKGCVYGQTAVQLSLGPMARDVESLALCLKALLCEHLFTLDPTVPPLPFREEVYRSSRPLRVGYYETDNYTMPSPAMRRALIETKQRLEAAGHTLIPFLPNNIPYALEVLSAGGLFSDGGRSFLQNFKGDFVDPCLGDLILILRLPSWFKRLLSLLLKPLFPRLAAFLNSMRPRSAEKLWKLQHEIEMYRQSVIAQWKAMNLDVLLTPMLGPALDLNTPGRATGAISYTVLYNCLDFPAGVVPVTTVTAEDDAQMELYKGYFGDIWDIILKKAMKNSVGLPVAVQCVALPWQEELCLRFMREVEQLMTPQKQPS
Briefly: Inhibition of rat brain FAAH assessed as [14C]-anandamide hydrolysis up to 10 uM. An outline of the steps:
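Hydrolysis of [¹⁴C]-anandamide by rat brain FAAH-like activity, with compound at 0.1, 1, 5 and 10 μM.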

The test system of series [8] is COS-7. Briefly: Inhibition of MAGL in african green monkey COS7 cells assessed as [14C]-2-arachidonoyl-glycerol hydrolysis up to 10 uM. Conditions: Chlorocebus aethiops. The class given is cell-based. In outline: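 COS-7 cell MAGL-like activity measured as hydrolysis of [¹⁴C]-2-arachidonoyl-glycerol, with compound tested at 0.1, 1, 5 and 10 μM.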
Series [9] deals with Mus musculus. Briefly: Antinociceptive activity in mouse assessed as reduction of formalin-induced nocifensive response at 3 mg/kg, ip administered 15 mins before formalin challenge measured first phase of 0 to 10 mins in presence of CB2 receptor antagonist 1 mg/kg, ip of AM630. The class given is functional, organism-based. In outline: (§2)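 Formalin paw test in mice. AM630 (1 mg/kg, ip) was given 5 min before the compound, and the compound was given ip 15 min before intraplantar-dorsal formalin (1.25% in saline, 30 μL). A blinded observer timed paw lifting, favoring, licking, shaking and flinching at 0–10 and 20–60 min. n = 8–10 per group. Means ± SEM, ANOVA with Dunnett's test.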

In series [10] the test system is Mus musculus. Briefly: Antinociceptive activity in ip dosed mouse assessed as reduction of formalin-induced nocifensive response administered 15 mins before formalin challenge measured first phase of 0 to 10 mins. The settings on record: read-out: MED. The format is functional. An outline of the steps: as §1
The test system of series [11] is Mus musculus. Briefly: Antinociceptive activity in mouse assessed as reduction of formalin-induced nocifensive response at 6 mg/kg, ip administered 15 mins before formalin challenge measured second phase of 20 to 60 mins. The class given is functional, organism-based. More on the design: dose 6 mg/kg. In outline:
as §1

The test system of series [12] is Mus musculus. In words: Antinociceptive activity in mouse assessed as reduction of formalin-induced nocifensive response at 6 mg/kg, ip administered 15 mins before formalin challenge measured second phase of 20 to 60 mins in presence of CB2 receptor antagonist 1 mg/kg, ip of AM630. The format is functional, organism-based. In outline: as §2

Cannabinoid receptor 2, sequence (P34972 whole entry): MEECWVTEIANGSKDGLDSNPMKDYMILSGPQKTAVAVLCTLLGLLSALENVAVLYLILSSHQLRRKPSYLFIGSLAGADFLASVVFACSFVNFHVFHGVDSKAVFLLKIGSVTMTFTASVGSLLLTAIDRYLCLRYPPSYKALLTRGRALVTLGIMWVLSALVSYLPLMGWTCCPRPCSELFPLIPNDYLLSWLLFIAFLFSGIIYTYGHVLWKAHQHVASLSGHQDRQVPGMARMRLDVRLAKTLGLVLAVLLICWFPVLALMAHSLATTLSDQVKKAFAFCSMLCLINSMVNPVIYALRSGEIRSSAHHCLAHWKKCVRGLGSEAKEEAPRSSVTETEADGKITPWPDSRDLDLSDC
Cannabinoid receptor 1, sequence (P21554 whole entry): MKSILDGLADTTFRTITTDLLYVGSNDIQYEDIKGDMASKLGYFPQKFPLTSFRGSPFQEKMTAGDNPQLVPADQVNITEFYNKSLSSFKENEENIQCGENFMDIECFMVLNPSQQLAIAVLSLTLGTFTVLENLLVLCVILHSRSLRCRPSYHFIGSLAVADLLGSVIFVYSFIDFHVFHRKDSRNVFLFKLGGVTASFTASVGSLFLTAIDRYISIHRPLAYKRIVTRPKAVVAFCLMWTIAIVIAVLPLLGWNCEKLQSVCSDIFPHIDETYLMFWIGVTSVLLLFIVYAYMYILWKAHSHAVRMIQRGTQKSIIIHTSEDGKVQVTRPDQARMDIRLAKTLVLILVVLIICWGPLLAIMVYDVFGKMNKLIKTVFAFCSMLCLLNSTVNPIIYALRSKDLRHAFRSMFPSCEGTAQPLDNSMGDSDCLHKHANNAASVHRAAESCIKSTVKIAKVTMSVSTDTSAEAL

`CCCCCn1cc(C(=O)NC23CC4CC(CC(C4)C2)C3)c(=O)c2cc(Br)cc(OC)c21`: the Ki in series [1] was greater than 10000 nM; in series [2], 22.9 nM. Also, the Ratio Ki in series [3] is greater than 437. Also, the viability at 72 h, 1 µM in [4] is greater than 95%.

For `CCCCCn1c(=O)c(C(=O)NC23CC4CC(CC(C4)C2)C3)cc2ccccc21`, the Ki turned out to be 31.3 nM in [1] and 0.2 nM in [2]. In series [3], the Ratio Ki worked out at 157.

As to `COc1cccc2c(=O)c(C(=O)NC34CC5CC(CC(C5)C3)C4)c[nH]c12`, the Ratio Ki in series [3] was greater than 2.9.

As to `CCCCCOc1cccc2c(=O)c(C(=O)NC34CC5CC(CC(C5)C3)C4)c[nH]c12`, in [3], the Ratio Ki was found to be 4.3.

Regarding `CCCCc1[nH]c2ccc(-c3ccco3)cc2c(=O)c1C(=O)NC12CC3CC(CC(C3)C1)C2`, the Ki in series [1] is greater than 10000 nM; in [2] it was 133 nM. Also, in series [3], the Ratio Ki was greater than 75. Also, the viability at 72 h, 1 µM in series [4] is greater than 95%.

In the case of `CCCCCn1c(=O)c(C(=O)NC23CC4CC(CC(C4)C2)C3)c(O)c2cc(-c3ccco3)ccc21`, the Ki was 270 nM in series [1] and 15 nM in series [2]. Moreover, the Ratio Ki in [3] was determined as 18. For the same compound, the viability at 72 h, 1 µM in series [4] was greater than 95%.

Consider `CCCCCn1cc(C(=O)NC23CC4CC(CC(C4)C2)C3)c(=O)c2cccc([N+](=O)[O-])c21`, for which the Ki is 200 nM in series [1] and 1 nM in [2]. Moreover, the Ratio Ki in [3] turned out to be 200.

For `CCCCCOc1cccc2c(O)c(C(=O)NC34CC5CC(CC(C5)C3)C4)cnc12`, the values for the Ki in [1] and in series [2] were 260 nM and 60 nM, respectively. Besides, in series [4], the viability at 72 h, 1 µM is greater than 95%.

Regarding `O=C(NC12CC3CC(CC(C3)C1)C2)c1c[nH]c2c(-c3ccccc3)cccc2c1=O`, the Ratio Ki in series [3] amounted to 45.

Regarding `COc1cccc2c(O)c(C(=O)NC34CC5CC(CC(C5)C3)C4)cnc12`, the Ki in series [1] was greater than 10000 nM; in series [2] it was 3440 nM.

As for `CCCCCn1c(=O)c(C(=O)NC23CC4CC(CC(C4)C2)C3)c(O)c2cc(Br)ccc21`, the outcome in series [5] and in [6] was Active. Moreover, the values for the Ki in [1] and in [2] were greater than 10000 nM and 29.4 nM, respectively. For the same compound, the Ratio Ki in [3] is greater than 340. In addition, the inhibition entry in series [7] and in series [8] was “inactive” each time. For the same compound, in series [4], the viability at 72 h, 1 µM was greater than 95%. Also, the result in series [9] was inactive.

Take `CCCCCn1cc(C(=O)NC23CC4CC(CC(C4)C2)C3)c(=O)c2cc(-c3ccccc3)cc(OC)c21`: the Ki is greater than 10000 nM in series [1] and 430 nM in series [2]. Further, the Ratio Ki in series [3] was greater than 23. Besides, in series [4], the viability at 72 h, 1 µM is greater than 95%.

For `CCCCc1[nH]c2ccc(Br)cc2c(=O)c1C(=O)NC12CC3CC(CC(C3)C1)C2`, the Ki is greater than 10000 nM in series [1] and 1180 nM in [2]. Further, the Ratio Ki in [3] is greater than 8.

With `CCCCCn1cc(C(=O)NC23CC4CC(CC(C4)C2)C3)c(=O)c2cccc(C)c21`, the Ki in series [1] was greater than 10000 nM; in series [2], 0.7 nM. Moreover, the Ratio Ki in series [3] was greater than 2040. For the same compound, in series [4], the viability at 72 h, 1 µM is greater than 95%.

As for `CCC1COc2cccc3c(=O)c(C(=O)NC45CC6CC(CC(C6)C4)C5)cn1c23` (stereo not given), the outcome in series [5] and in series [9] was Active. The Ki in series [1] was determined as 1000 nM; in [2], 6.9 nM. For the same compound, the Ratio Ki in [3] turned out to be 145. Moreover, the inhibition result in series [7] and in series [8] was “inactive” throughout. For the same compound, the viability at 72 h, 1 µM in [4] was greater than 95%. The minimal effective dose in [10] was 1 mg/kg.

Take `CCCCCn1cc(C(=O)NC23CC4CC(CC(C4)C2)C3)c(=O)c2cc(-c3ccco3)cc(OC)c21`: the result in series [5] was Active. In addition, the Ki was greater than 10000 nM in [1] and 8.5 nM in series [2]. Further, in series [3], the Ratio Ki was greater than 1180. Also, the inhibition entry in [7] and in series [8] was “inactive” each time. Besides, in [4], the viability at 72 h, 1 µM was greater than 95%. Moreover, in [10], the minimal effective dose was determined as 1 mg/kg. Also, the result in series [9] was inactive.

Consider `CCCCCn1cc(C(=O)NC23CC4CC(CC(C4)C2)C3)c(=O)c2cccc(OC)c21`, for which the results for the inhibition constant Ki in [1] and in series [2] were greater than 10000 nM and 0.6 nM, respectively. Besides, the Ratio Ki in [3] was greater than 16700. In addition, the inhibition entry in series [7] and in series [8] was “inactive” in each case. The viability at 72 h, 1 µM in series [4] was greater than 95%. The outcome in series [11] and in [12] was Active.

For `O=C(NC12CC3CC(CC(C3)C1)C2)c1cnc2c(-c3ccccc3)cccc2c1O`, the Ki in series [1] is greater than 10000 nM; in series [2] it was 220 nM. For the same compound, in [4], the viability at 72 h, 1 µM is greater than 95%.
